From ChEMBL document CHEMBL2424622, “Development of amino-pyrimidine inhibitors of c-Jun N-terminal kinase (JNK): kinase profiling guided optimization of a 1,2,3-benzotriazole lead” (Bioorg Med Chem Lett, 2013) come the findings set out here.

Some results are limits rather than exact numbers.

The species named for test [1] is Homo sapiens. The experiment in a line: Selectivity ratio of IC50 for human JNK2 to IC50 for human JNK1. An outline of the steps:
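JNK1 and JNK2 activities were each measured as phosphorylation of GST-ATF2 (19–96) with [γ-33P]ATP, and IC50s were determined for each enzyme. The ratio is JNK2 IC50 over JNK1 IC50. IC50s are the mean of at least three experiments.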

Test [2] concerns the target T1, NUAK family SNF1-like kinase 2 (Homo sapiens) (UniProt Q9H093).
T1 sequence (whole entry): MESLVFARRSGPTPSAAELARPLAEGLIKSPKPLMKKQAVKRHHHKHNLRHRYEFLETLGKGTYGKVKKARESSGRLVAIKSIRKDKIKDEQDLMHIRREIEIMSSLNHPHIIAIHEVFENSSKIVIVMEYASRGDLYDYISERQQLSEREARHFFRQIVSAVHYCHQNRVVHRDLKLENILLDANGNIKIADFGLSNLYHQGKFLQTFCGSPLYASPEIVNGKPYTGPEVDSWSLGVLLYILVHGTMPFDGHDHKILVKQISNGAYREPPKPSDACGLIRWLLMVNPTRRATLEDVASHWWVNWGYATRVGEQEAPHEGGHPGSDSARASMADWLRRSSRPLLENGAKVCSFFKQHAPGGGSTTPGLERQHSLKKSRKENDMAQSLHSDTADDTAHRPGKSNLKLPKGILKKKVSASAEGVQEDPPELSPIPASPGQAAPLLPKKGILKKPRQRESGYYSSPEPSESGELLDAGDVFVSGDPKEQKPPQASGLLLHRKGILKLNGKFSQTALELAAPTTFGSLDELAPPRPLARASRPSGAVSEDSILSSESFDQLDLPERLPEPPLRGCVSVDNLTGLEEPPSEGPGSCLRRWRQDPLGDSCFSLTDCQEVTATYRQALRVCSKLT
The experiment in a line: Competitive binding affinity to SNARK (unknown origin) at 10 uM in presence of ATP relative to control.

The target in test [3] is Atypical kinase COQ8A, mitochondrial (Homo sapiens, UniProt Q8NI60). The experiment in a line: Competitive binding affinity to ADCK3 (unknown origin) at 10 uM in presence of ATP relative to control. In short, it runs like this: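 In vitro ATP-site competition binding assay across a diverse panel of 128 kinases, with each compound tested at a single concentration. Kinase binding is expressed relative to control.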

Test [4] deals with Epithelial discoidin domain-containing receptor 1 (Homo sapiens) (UniProt Q08345). Kind of test: Competitive binding affinity to DDR1 (unknown origin) at 10 uM in presence of ATP relative to control.
Test [5] addresses T2, cAMP-dependent protein kinase catalytic subunit PRKX (Homo sapiens) (UniProt P51817).
T2 sequence (whole entry): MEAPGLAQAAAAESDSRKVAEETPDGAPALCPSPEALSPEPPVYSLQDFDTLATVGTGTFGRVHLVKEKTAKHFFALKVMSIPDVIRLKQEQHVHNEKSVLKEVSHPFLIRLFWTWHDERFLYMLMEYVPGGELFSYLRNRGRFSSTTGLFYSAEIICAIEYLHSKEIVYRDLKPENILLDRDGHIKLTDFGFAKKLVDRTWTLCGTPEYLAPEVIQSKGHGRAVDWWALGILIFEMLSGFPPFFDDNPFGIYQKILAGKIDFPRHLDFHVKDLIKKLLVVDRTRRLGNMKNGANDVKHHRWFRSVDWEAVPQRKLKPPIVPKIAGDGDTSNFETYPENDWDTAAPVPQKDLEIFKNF
Kind of test: Competitive binding affinity to PRKX (unknown origin) at 10 uM in presence of ATP relative to control.

The species named for test [6] is Homo sapiens. Kind of test: Competitive binding affinity to EGFR L747 to E749 deletion mutant, A750P mutant (unknown origin) at 10 uM in presence of ATP relative to control.
The target in test [7] is Cyclin-dependent kinase 8 (Homo sapiens) (UniProt P49336). The experiment in a line: Competitive binding affinity to CDK8 (unknown origin) at 10 uM in presence of ATP relative to control.
Test [8] addresses T3, Serine/threonine-protein kinase DCLK1 (Homo sapiens) (UniProt O15075).
T3 sequence (whole entry): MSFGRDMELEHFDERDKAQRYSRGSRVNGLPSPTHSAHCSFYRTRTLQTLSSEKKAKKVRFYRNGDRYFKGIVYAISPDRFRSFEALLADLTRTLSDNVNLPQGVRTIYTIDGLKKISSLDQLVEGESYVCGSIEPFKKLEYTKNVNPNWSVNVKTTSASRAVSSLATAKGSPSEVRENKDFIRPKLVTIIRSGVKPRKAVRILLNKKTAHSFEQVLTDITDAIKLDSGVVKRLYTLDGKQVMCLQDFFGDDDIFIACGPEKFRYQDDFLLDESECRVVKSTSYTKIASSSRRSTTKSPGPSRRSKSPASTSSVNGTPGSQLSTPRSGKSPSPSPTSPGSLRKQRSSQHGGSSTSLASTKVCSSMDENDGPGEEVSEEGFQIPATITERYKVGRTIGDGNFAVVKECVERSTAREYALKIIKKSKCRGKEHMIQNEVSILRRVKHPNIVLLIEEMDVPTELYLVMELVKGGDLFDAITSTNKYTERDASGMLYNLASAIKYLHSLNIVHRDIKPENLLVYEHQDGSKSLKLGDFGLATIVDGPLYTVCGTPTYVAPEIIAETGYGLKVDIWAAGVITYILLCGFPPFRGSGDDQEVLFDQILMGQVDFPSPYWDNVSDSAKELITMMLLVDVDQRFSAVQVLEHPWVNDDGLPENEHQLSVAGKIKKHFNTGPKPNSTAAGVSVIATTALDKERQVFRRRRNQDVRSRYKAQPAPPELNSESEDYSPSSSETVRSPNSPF
Kind of test: Competitive binding affinity to DCAMKL1 (unknown origin) at 10 uM in presence of ATP relative to control.

For test [9], the target named is Serine/threonine-protein kinase pim-1 (Homo sapiens) (UniProt P11309). Kind of test: Competitive binding affinity to PIM1 (unknown origin) at 10 uM in presence of ATP relative to control.
The target in test [10] is Serine/threonine-protein kinase PAK 2 (Homo sapiens) (UniProt Q13177). The experiment in a line: Competitive binding affinity to PAK2 (unknown origin) at 10 uM in presence of ATP relative to control. In short, it runs like this:
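In vitro ATP-site competition binding assay across a diverse panel of 128 kinases, with compound tested at a single concentration. Kinase selectivity scores (S15) were calculated from the panel profiles.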

Test [11] has as its target ALK tyrosine kinase receptor (Homo sapiens) (UniProt Q9UM73). Kind of test: Competitive binding affinity to ALK (unknown origin) at 10 uM in presence of ATP relative to control.

With `O=C([C@H]1CC[C@H](Nc2nccc(-n3nnc4ccccc43)n2)CC1)N1CCOCC1`, in the test listed under Homo sapiens [1], the Ratio IC50 came out at 4.

In the case of `CS(=O)(=O)CCCOc1cccc2c1ccn2-c1ccnc(N[C@H]2CC[C@H](C(=O)N3CCC(O)CC3)CC2)n1`, the inhibition in test [2] and in test [3] was more than 85% throughout.

With `O[C@H]1CC[C@H](Nc2nccc(-n3ccc4ccccc43)n2)CC1`, the inhibition in [4] is less than 50%; in test [5] it was less than 50%; in the test listed under Homo sapiens [6], less than 50%; in [7] it was less than 50%; in [8], less than 50%; in test [9], 76%. Besides, the inhibition is less than 50% in test [10], less than 50% in [2], less than 50% in [11] and 80% in test [3].

Turning to `O[C@H]1CC[C@H](Nc2nccc(-n3ncc4ccccc43)n2)CC1`, the inhibition in test [4] is less than 50%; in test [5] it was less than 50%; in the test filed under Homo sapiens [6], less than 50%; in test [7] it was less than 50%; in test [8] it was less than 50%; in [9], 96%. The inhibition was less than 50% in [10], 78% in [2], 78% in test [11] and 89% in test [3].

Regarding `O[C@H]1CC[C@H](Nc2nccc(-c3n[nH]c4ccccc34)n2)CC1`, the inhibition in test [5] is less than 50%; in the test listed under Homo sapiens [6], less than 50%; in test [9], 99%; in [10], 82%; in test [11], 100%; in test [3] it was 79%.

Take `N[C@H]1CC[C@H](Nc2nccc(-n3nnc4ccccc43)n2)CC1`: the Ratio IC50 in the test filed under Homo sapiens [1] was 4.

As to `O[C@H]1CC[C@H](Nc2nccc(-n3nnc4ccccc43)n2)CC1`, the inhibition in test [4] was less than 50%; in test [5], less than 50%; in the test listed under Homo sapiens [6] it was less than 50%; in test [7], 82%; in test [8], 66%; in [9] it was 87%. Further, the inhibition in test [10] was less than 50%; in test [2], 94%; in test [11], 66%; in [3], 92%. In addition, the Ratio IC50 in the test filed under Homo sapiens [1] is 4.

One may read the inhibition as the percentage by which the read-out fell short of the control.
